Calls of active or inactive are those of the source. No cut-off for these calls is given here.
Experiments:
Tubulin (Homo sapiens) [1] = target: T1, Tubulin (Homo sapiens) (UniProt P68371+Q9H4B7+P0DPH7+P68366+Q13509+Q71U36+P04350+Q3ZCM7+P07437+P68363+Q9BQE3+Q6PEY2+Q13885+Q9BVA1+Q9BUF5); test: Inhibition of [3H]colchicine binding to tubulin (unknown origin) at 1 uM measured after 10 mins by beckman scintillation counting method relative to control; format: protein-complex assay
Procedure, shortened: (§1)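 Each 0.1 mL mix held 1.0 µM tubulin, 5.0 µM [3H]colchicine, 5% DMSO and compound at 1.0 or 5.0 µM. Stabilising components were 1.0 M monosodium glutamate pH 6.6, 0.5 mg/mL BSA, 0.1 M glucose-1-phosphate, 1.0 mM MgCl2 and 1.0 mM GTP. After 10 min at 37 °C, reactions were stopped with ice-cold water and filtered on DEAE-cellulose. Bound label was counted and percent inhibition taken versus no-inhibitor samples, correcting for filter binding without tubulin.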

Tubulin (Homo sapiens) [2] = target: T1, Tubulin (Homo sapiens); test: Inhibition of [3H]colchicine binding to tubulin (unknown origin) at 5 uM measured after 10 mins by beckman scintillation counting method relative to control; format: protein-complex assay; procedure, shortened: as §1
Tubulin = Tubulin (Bos taurus, UniProt Q6B856+Q862L2+Q862F3); test: Inhibition of bovine brain tubulin polymerization preincubated for 15 mins followed by GTP addition and measured for 20 mins by turbidimetry-based spectrophotometric method
Procedure, shortened: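 Mixtures held 10 µM purified bovine brain tubulin, 0.8 M monosodium glutamate pH 6.6, 4% DMSO and varied compound concentrations. These were preincubated 15 min at 30 °C without GTP, then chilled to 0 °C, and GTP was added to 0.4 mM final. Temperature was raised to 30 °C and turbidity followed at 350 nm for 20 min.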

SK-OV-3 = test: Cytotoxicity against human SKOV3 cells assessed as growth inhibition measured after 48 hrs by SRB assay; format: functional; conditions: SK-OV-3, 48 h
DU-145 = test: Cytotoxicity against human DU145 cells assessed as growth inhibition measured after 48 hrs by SRB assay; format: functional; conditions: DU-145, 48 h
NCI-H460 = test: Cytotoxicity against human NCI-H460 cells assessed as growth inhibition measured after 48 hrs by SRB assay; format: functional; conditions: NCI-H460, 48 h
Tubulin (Homo sapiens) [3] = target: T1, Tubulin (Homo sapiens); test: Inhibition of [3H]colchicine binding to tubulin (unknown origin) measured after 10 mins by beckman scintillation counting method relative to control; format: protein-complex assay
Procedure, shortened: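 The 0.1 mL mix held 1.0 µM tubulin, 5.0 µM [3H]colchicine, 5% DMSO and compound at 1.0 or 5.0 µM. It also held 1.0 M monosodium glutamate (pH 6.6), 0.5 mg/mL BSA, 0.1 M glucose-1-phosphate, 1.0 mM MgCl2 and 1.0 mM GTP. After 10 min at 37 °C the reaction was stopped on ice, the mix filtered through DEAE-cellulose and counted. Percent inhibition was taken against the no-inhibitor control, corrected for label bound without tubulin.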

PC-3 [4] = test: Induction of vascular damage in human PC3 cells harboring DAB2IP-luc xenografted in Copenhagen rat assessed as reduction in light emission at 80 mg/kg, ip measured after 4 to 24 hrs by Bioluminescence imaging analysis; format: functional, organism-based
Procedure, shortened: (§2)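 Male Copenhagen rats (about 6 weeks old, 100-120 g) were implanted s.c. in the right thigh with 5 X 10⁵ PC3-DAB2IP-luc cells in 30% Matrigel. Tumors were at least 1 cm in diameter before treatment. Prodrug in saline (25 mg/mL) was given IP, one rat per regimen. Under isoflurane, 120 mg/kg D-luciferin was injected s.c. fresh at baseline, 4 h and 24 h. Tumor ROI light emission was followed over about 30 min.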

PC-3 [5] = test: (§3) Induction of vascular damage in human PC3 cells harboring DAB2IP-luc xenografted in Copenhagen rat assessed as reduction in light emission at 10 mg/kg, ip measured after 4 to 24 hrs by Bioluminescence imaging analysis; format: functional, organism-based; procedure, shortened: as §2
PC-3 [6] = test: as §3, with “ip administered 24 hrs prior to 40 mg/kg, ip dosing for 4 hrs followed by CA4P dosing at 30 mg/kg, ip and” for “ip”, “bioluminescence” for “Bioluminescence”; format: functional, organism-based; procedure, shortened: as §2
PC-3 [7] = test: Induction of vascular damage in human PC3 cells harboring DAB2IP-luc xenografted in Copenhagen rat assessed as reduction in light emission at 10 mg/kg, ip administered 6 hrs prior to 40 mg/kg, ip dosing and measured after 4 hrs by bioluminescence imaging analysis relative to control; format: functional; set-up: scale not given: the % may be the effect or the level left; procedure, shortened: as §2
[8] = Toxicity in Copenhagen rat xenografted with human PC3 cells harboring DAB2IP-luc at 40 mg/kg, ip measured after 48 hrs; format: organism-based; conditions: in vivo
[9] = Toxicity in Copenhagen rat xenografted with human PC3 cells harboring DAB2IP-luc at 80 mg/kg, ip measured after 4 to 24 hrs; format: organism-based; conditions: in vivo
PC-3 [10] = test: Induction of vascular damage in human PC3 cells harboring DAB2IP-luc xenografted in Copenhagen rat assessed as reduction in light emission at 40 mg/kg, ip measured after 24 to 48 hrs by Bioluminescence imaging analysis; format: functional, organism-based; procedure, shortened: as §2
PC-3 [11] = test: Induction of vascular damage in human PC3 cells harboring DAB2IP-luc xenografted in Copenhagen rat assessed as reduction in light emission at 10 mg/kg, ip administered 6 hrs prior to 40 mg/kg, ip dosing and measured after 24 hrs by bioluminescence imaging analysis; format: functional, organism-based; procedure, shortened: as §2
PC-3 [12] = test: Induction of vascular damage in human PC3 cells harboring DAB2IP-luc xenografted in Copenhagen rat assessed as reduction in light emission at 40 mg/kg, ip measured after 4 hrs by Bioluminescence imaging analysis; format: functional, organism-based; procedure, shortened: as §2
Tubulin (Homo sapiens) [13] = target: T1, Tubulin (Homo sapiens); test: Inhibition of [3H]colchicine binding to tubulin (unknown origin) at 0.5 uM measured after 10 mins by beckman scintillation counting method relative to control; format: protein-complex assay

In the case of `COc1ccc2c(c1O)CCCC=C2c1cc(OC)c(OC)c(OC)c1`, the inhibition (Tubulin (Homo sapiens) [1]) is reported as 73%, the inhibition (Tubulin (Homo sapiens) [2]) is reported as 95% and the IC50 (Tubulin) is reported as 850 nM.
Work on `COc1cc(C2=CCCCc3c2ccc(OC)c3OCCO)cc(OC)c1OC` yielded a GI50 (SK-OV-3) of 3220 nM, a GI50 (DU-145) of 3760 nM and a GI50 (NCI-H460) of 855 nM. The IC50 (Tubulin) was > 20000 nM.
Work on `COc1ccc(/C=C\c2cc(OC)c(OC)c(OC)c2)cc1OP(=O)(O)O` [FOSBRETABULIN DISODIUM] yielded a GI50 (SK-OV-3) of 1.19 nM, a GI50 (DU-145) of 3.23 nM and a GI50 (NCI-H460) of 1.94 nM.
For `COc1ccc2c(c1O)CCC(NC(C)=O)C=C2c1cc(OC)c(OC)c(OC)c1` (stereo not given), the GI50 (DU-145) was 1200 nM, the GI50 (NCI-H460) was 334 nM and the inhibition (Tubulin (Homo sapiens) [2]) was 0.4%.
`CC(=O)O[C@H]1C(=O)[C@@]2(C)[C@H]([C@H](OC(=O)c3ccccc3)[C@]3(O)C[C@H](OC(=O)[C@H](O)[C@@H](NC(=O)c4ccccc4)c4ccccc4)C(C)=C1C3(C)C)[C@]1(OC(C)=O)CO[C@@H]1C[C@@H]2O` [PACLITAXEL] gave a GI50 (SK-OV-3) of 1.34 nM, a GI50 (DU-145) of 1.47 nM and a GI50 (NCI-H460) of 1.76 nM. The inhibition (Tubulin (Homo sapiens) [3]) was “inactive”.
Work on `COc1ccc2c(c1CO)CCCC=C2c1cc(OC)c(OC)c(OC)c1` yielded a GI50 (NCI-H460) of 62.8 nM, an inhibition (Tubulin (Homo sapiens) [2]) of 76% and an IC50 (Tubulin) of 630 nM.
For `COc1cc(C2(O)C=CCCc3c2ccc(OC)c3OC)cc(OC)c1OC` (stereo not given), the GI50 (SK-OV-3) was 27200 nM, the GI50 (DU-145) was 26000 nM and the GI50 (NCI-H460) was 70500 nM. The inhibition (Tubulin (Homo sapiens) [2]) was 0% and the IC50 (Tubulin) was > 20000 nM.
For `COc1cc(C2=CC=CCc3c2ccc(OC)c3OP(=O)([O-])[O-])cc(OC)c1OC.[Na+].[Na+]`, the Activity (PC-3 [4]) was “inactive”, the Activity (PC-3 [5]) was “inactive” and the Activity (PC-3 [6]) was “Active”. For the same molecule, the Activity (PC-3 [7]) was 95%, the Activity [8] was “Non-Toxic” and the GI50 (NCI-H460) was 29.1 nM. For the same molecule, the Activity [9] was “Non-Toxic”, the Activity (PC-3 [10]) was “inactive” and the Activity (PC-3 [11]) was “inactive”. For the same molecule, the Activity (PC-3 [12]) was “Active”, the inhibition (Tubulin (Homo sapiens) [2]) was 45% and the IC50 (Tubulin) was 16000 nM.
Work on `COc1ccc2c(c1C)CCCC(Br)=C2c1cc(OC)c(OC)c(OC)c1` yielded a GI50 (SK-OV-3) of 312 nM, an inhibition (Tubulin (Homo sapiens) [1]) of 35% and a GI50 (DU-145) of 423 nM. For the same molecule, the GI50 (NCI-H460) was 449 nM and the IC50 (Tubulin) was 4900 nM.
`COc1ccc2c(c1O)CCCC(O)C2(O)c1cc(OC)c(OC)c(OC)c1` (stereo not given) showed a GI50 (SK-OV-3) of 3030 nM, a GI50 (DU-145) of 4040 nM and a GI50 (NCI-H460) of 3860 nM. The inhibition (Tubulin (Homo sapiens) [2]) was 0% and the IC50 (Tubulin) was > 20000 nM.
For `COc1ccc2c(c1O)CC=CC=C2c1cc(OC)c(OC)c(OC)c1`, the inhibition (Tubulin (Homo sapiens) [13]) was 68%, the GI50 (NCI-H460) was 58.1 nM and the inhibition (Tubulin (Homo sapiens) [2]) was 95%. It also gave an IC50 (Tubulin) of 480 nM.
For `COc1cccc2c1C(=O)c1c(O)c3c(c(O)c1C2=O)C[C@@](O)(C(=O)CO)C[C@@H]3O[C@H]1C[C@H](N)[C@H](O)[C@H](C)O1` [DOXORUBICIN], the GI50 (SK-OV-3) was 78.9 nM, the GI50 (DU-145) was 134 nM and the GI50 (NCI-H460) was 123 nM.
Work on `COc1ccc2c(c1O)CCCCC2(O)c1cc(OC)c(OC)c(OC)c1` (stereo not given) yielded a GI50 (SK-OV-3) of 394 nM, a GI50 (DU-145) of 33 nM and a GI50 (NCI-H460) of 173 nM. The IC50 (Tubulin) was > 20000 nM.
For `COc1cc(C2=CC(O)CCc3c2ccc(OC)c3OC)cc(OC)c1OC` (stereo not given), the GI50 (SK-OV-3) was 263 nM, the GI50 (DU-145) was 439 nM and the GI50 (NCI-H460) was 432 nM. For the same molecule, the inhibition (Tubulin (Homo sapiens) [2]) was 28% and the IC50 (Tubulin) was 3800 nM.
With `COc1ccc2c(c1C#N)CCCC=C2c1cc(OC)c(OC)c(OC)c1` the GI50 (SK-OV-3) was 64.8 nM, the GI50 (DU-145) was 860 nM and the GI50 (NCI-H460) was 434 nM. The inhibition (Tubulin (Homo sapiens) [2]) was 62% and the IC50 (Tubulin) was 1100 nM.
With `COc1ccc(/C=C\c2cc(OC)c(OC)c(OC)c2)cc1O` [COMBRETASTATIN A4] the GI50 (SK-OV-3) was 4.55 nM, the GI50 (DU-145) was 3.27 nM and the GI50 (NCI-H460) was 2.23 nM.
For `COCCOCCOc1c(OC)ccc2c1CCCC=C2c1cc(OC)c(OC)c(OC)c1`, the GI50 (SK-OV-3) was 6520 nM, the GI50 (DU-145) was 5660 nM and the GI50 (NCI-H460) was 1900 nM. For the same molecule, the IC50 (Tubulin) was > 20000 nM.
In the case of `COc1ccc2c(c1C=O)CCCC=C2c1cc(OC)c(OC)c(OC)c1`, the GI50 (SK-OV-3) is reported as 57.2 nM, the GI50 (DU-145) is reported as 40.2 nM and the GI50 (NCI-H460) is reported as 84.7 nM. For the same molecule, the inhibition (Tubulin (Homo sapiens) [2]) was 61% and the IC50 (Tubulin) was 3200 nM.
For `COc1ccc2c(c1O)CCCC(Br)=C2c1cc(OC)c(OC)c(OC)c1`, the GI50 (SK-OV-3) was 22.1 nM, the GI50 (DU-145) was 36.2 nM and the GI50 (NCI-H460) was 35.3 nM. It also gave an inhibition (Tubulin (Homo sapiens) [2]) of 88% and an IC50 (Tubulin) of 390 nM.
Molecule `COc1cc(C2CCc3c(ccc(OC)c3OC)C(=O)C2)cc(OC)c1OC` (stereo not given) has a GI50 (SK-OV-3) of 5770 nM, a GI50 (DU-145) of 4450 nM and a GI50 (NCI-H460) of 2000 nM. For the same molecule, the inhibition (Tubulin (Homo sapiens) [2]) was 0% and the IC50 (Tubulin) was > 20000 nM.
In the case of `COc1ccc2c(c1O)CCCC(=O)C2(O)c1cc(OC)c(OC)c(OC)c1` (stereo not given), the GI50 (SK-OV-3) is reported as 31.4 nM, the GI50 (DU-145) is reported as 141 nM and the GI50 (NCI-H460) is reported as 47.6 nM. For the same molecule, the inhibition (Tubulin (Homo sapiens) [2]) was 72% and the IC50 (Tubulin) was 1200 nM.
For `COc1ccc2c(c1C#N)CCC=C2c1cc(OC)c(OC)c(OC)c1`, the GI50 (SK-OV-3) was 38.4 nM, the GI50 (DU-145) was 25.2 nM and the GI50 (NCI-H460) was 60.5 nM. It also gave an inhibition (Tubulin (Homo sapiens) [2]) of 73% and an IC50 (Tubulin) of 370 nM.
For `CCOC(=O)c1c(OC)ccc2c1CCCC=C2c1cc(OC)c(OC)c(OC)c1`, the GI50 (SK-OV-3) was 299 nM, the GI50 (DU-145) was 631 nM and the GI50 (NCI-H460) was 353 nM. It also gave an inhibition (Tubulin (Homo sapiens) [2]) of 47% and an IC50 (Tubulin) of 1000 nM.
